In the EternaBench riboswitch data:

System: MS2 coat protein
Assay: apparent Kd, MS2 coat protein; higher = weaker binding; RNA-MaP array; FMN 200 µM where present
How it was run: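 The apparent Kd is reported as the median of filtered per-cluster binding-curve fits. To get these curves, designs transcribed by stalled E. coli RNA polymerase on Illumina sequencing-chip clusters were titrated with SNAP-549-labelled MS2 coat protein from 0.7 or 1.5 nM, doubling to 3 µM. Titrations were run without and then with constant ligand in 100 mM Tris-HCl pH 7.5, 80 mM KCl, 4 mM MgCl2, BSA, DTT, yeast tRNA and Tween-20, and green signal was normalised to red-channel RNA signal and control-cluster median Fmax.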

[1] = designed as: ON switch for flavin mononucleotide, no ligand
[2] = ligand present: flavin mononucleotide, designed as: ON switch for flavin mononucleotide
[3] = designed as: OFF switch for flavin mononucleotide, no ligand
[4] = ligand present: flavin mononucleotide, designed as: OFF switch for flavin mononucleotide

| Sequence | apparent Kd [1] [nM] | apparent Kd [2] [nM] | apparent Kd [3] [nM] | apparent Kd [4] [nM] |
| --- | --- | --- | --- | --- |
| ACAUGAGGAUCACCCAUGUUCACAUAGGAUAUUGAUUUUAUUGGUUUUAGAAUAGUAAUUAACCUCAAGAAGGAUGCCAGUUGU | 11.1 | 9.31 | – | – |
| ACAUGAGGAUCACCCAUGUUGAUAGUAGAAGGGACAGAGAAGUAGUAACAUGAGGAUCACCCAUGUCAGGAUAUGCGAAUUGGA | 35.2 | 30.1 | – | – |
| ACAUGAGGAUCACCCAUGUUUUCAUGGAUUAUUAUUCUUUGAUAGGAUAUGUUAGUUAAGUAUUUACAGAAGGAUCAUUACCAA | – | – | 22.6 | 16.1 |
| ACAUGAGGAUCACCCAUGUUUUUUGGGUACUCUUGAUACAGCAAGGAUAUGCAUUAUUUAUGUACGCAGAAGGUGCAUUACGUC | – | – | 920 | 853 |
| ACAUGAGGAUGAGGAUAUUCAUACAUGAGGAUAGAAGAAGGCAUACAUGAGGAUCACCCAUGUAUACACAUGAGGAUCGCCCAU | – | – | 37.1 | 47.3 |
| ACAUGAUAUGUAGGAUAUCACAUUAAUUGAUUAAUAAUUGAAUAUAGGAUUUGAGAAGGACAUUUACAUGAGGAUCACCCAUGU | – | – | 17.6 | 13.1 |
| ACAUGAUAUGUAGGAUAUCACAUUAAUUGAUUAAUAUAUCAAUAUAGAAUUUGAGAAGGACAUUUACAUGAGGAUCACCCAUGU | – | – | 10.7 | 8.71 |
| ACAUGCAUAGCGAUAUGAUCGAGAGAUCAUGUCGCUAAAUUUAGAAGGACAUGAGGAUCACCCAUGUAGGAUAUGGGAGCAUGG | 42.8 | 10.3 | – | – |
| ACAUGCAUAGCGAUAUGAUCGAGAGAUCAUGUCGCUAAAUUUAGAAGGACAUGAGGAUCACCCAUGUAGGAUAUGGGAGCAUGU | 49.5 | 10.8 | – | – |
| ACAUGCCUGUCGAUGCUCGACAUGAGGAUCACCCAUGUACAGCAGGAUAUGCAGAACUAACUCGUGCAGAAGGGCUGUACCUAA | – | – | 90.8 | 226 |
| ACAUGUCGUGAGAAGGACGGCGUGCAUAGCGCCGUAGGAUAUCAAGACAUGAGGAUCACCCAUGUACGCGUGUCCAGCCGUGCU | – | – | 65.2 | 342 |
| ACAUUAGUACCACAUGUAUUACAUGAGGAUCACCCAUGUUACUAGGAUAUGUAUUAGAAUUUACAACAGAAGGAGUUAUUAUGU | – | – | 17.2 | 17.1 |
| ACAUUGAAUGUGAGGAUAUCGAUGUGAUGGGUUGUCGAGAAGGCACAUGAGGAUCACCCAUGUGGGUUGUAGCA | – | – | 144 | 362 |
| ACAUUGCUAGGAUAUCGCGGUAAGGACAUGAGGAUCACCCAUGUGGUGCCGUGGGAGGCCCGAGAAGGAGCGACCU | – | – | 23.1 | 25.9 |
| ACCAGGGAUUCAGGAUAUAUUAGCCGAGGCCGCGUAGAAGGGAAAUCCUGACAUGAGGAUCACCCAUGUCGACCCGCCUUCCAA | 43.3 | 41.9 | – | – |
| ACCAUUUACUAAUUAUCUAUACAUGAGGAUCACCCAUGUUAAGAGGAUAUCAUCGUUCGCCGCGUUGAGAAGGCUUAGCAUUCG | – | – | 26.4 | 101 |
| ACCAUUUACUAGUUUUCUAUACAUGAGGAUCACCCAUGUUUUUAGGAUAUCAGCGUGAAACACGCUGAGAAGGAAGAACAUUCG | – | – | 22.6 | 31.2 |
| ACCGACACUUACAUGAGGAUCACCCAUGUGUGUAAUCGGACACAGGAUAUCCAUGGUAAGUAUCGGGAGAAGGGUGGAAAGAAA | 88.9 | 233 | – | – |
| ACCGUAUGAACAUGAGGAUCACCCAUGUAUCCGAAAAGGAAUGAGGAUAUCGAUAGCAAAGCUAUCGAGAAGGCAUGGGACGGU | 742 | 389 | – | – |
| ACCUAUGAGGAGGAUAUACGGUGCGAAAGGAAGGUAGAAGGCUUCACAUGAGGAUCACCCAUGUCUAUAAGCGA | – | – | 30.9 | 29.5 |
| ACCUCGUCAGGAUAUCCUAUUAAUUGUUUCAUAUUUACUAUGGAGAAGGGACAUGAGGAUCACCCAUGUUGGUC | – | – | 53.3 | 57.8 |
| ACGAAGAUACAGAAGGGUAAAGUAGUUAAUUAUAAGUAGGAAAUGCUCUACAGGAUAUGUUAGACAUGAGGAUCACCCAUGUAC | 30.7 | 13.1 | – | – |
| ACGAGGCUAGGAUAUACACAUCUGAUGACUCAUCCUAAAACACAUGAGGAUCACCCAUGUAGAAGGAGCAAAUA | – | – | 20.3 | 15.1 |
| ACGGCAAUCGAAGGAUAUGGUUACAUGAGGAUCACCCAUGUCUAGGGUCUAAUUAGGUAUAAUUACCAGAAGGUCGAAGGCCUA | – | – | 93.7 | 122 |
| ACGGCAAUCGCAGGAUAUGGUUACAUGAGGAUCACCCAUGUCUAGGGUCUAAUUAGGUAUAACUACCAGAAGGGCGAAGGCCUA | – | – | 53.5 | 66 |
| ACGGCAGUCAGAGGAUAUGGUUACAUGAGGAUCACCCAUGUCAAGGGUCUAAUUAGGUAUAACUACCAGAAGGCUGAAGGCCUA | – | – | 64.5 | 102 |
| ACGUAUAGAGGAUAUAGUGAAUAUUACAUGAGGAUCACCCAUGUUCUUCAAAGCAUAUUCCUAGAAGGCUGAUGAA | – | – | 44.8 | 83.6 |
| ACGUAUCAUGUAGGAUAUGACCCAGGAAACUGGUCAGAAGGACAUGAGGAUCACCCAUGUAGAGUAUGUUAGGAUGACGUAUGC | – | – | 138 | 188 |

| Sequence | apparent Kd [1] [nM] | apparent Kd [2] [nM] | apparent Kd [3] [nM] | apparent Kd [4] [nM] |
| --- | --- | --- | --- | --- |
| ACGUUACAUGAGGAUCACCCAUGUGAGGAUAUGGUGCGGUAGUGUCCUGUCGCGUACUCCAGAAGGCGCGGGUG | – | – | 204 | 147 |
| ACGUUUUAUGCAGGAUAUUGACAUAUAUUUAAACAAGAAGGGCAUUACAUGAGGAUCACCCAUGUUAUAAUGGUAUUUAAGUUC | – | – | 14.7 | 15.6 |
| ACUACGUUAGCGAUAUGAUCGAGAGAUCAUGUCGCUAUAUUUAGAAGGACAUGAGGAUCACCCAUGUAGGAUAUGGGUCGUGGA | 158 | 35.7 | – | – |
| ACUAGAUGAGGAUAUACACAUUUUAGUGUUCCUCUAGAUUAACAUGAGGAUCACCCAUGUAGAAGGCAUCAUUA | – | – | 59.7 | 218 |
| ACUAGUUGGUAAGGAUAUCCUACACUGUUCUGACCCGUGCAAGCUACAUGAGGAUCACCCAUGUGGGAGAAGGUGCGUCAACGC | – | – | 15.3 | 15.9 |
| ACUAUACGAGGAUAUACUGACGGGCCUCAGGCGUCCAUCAGACAUGAGGAUCACCCAUGUAGAAGGCGUAUACU | – | – | 85.5 | 196 |
| ACUGACAUGAGGAUCACCCAUGUCUUGAAUAGGUCAAAUUCACAGGAUAUGCGCUCGGCCAAGGCGCAGAAGGGUGAUGCAAUG | 57.9 | 11.1 | – | – |
| ACUGGUCGAGGAUAUACAUUCGUGCUUCGGCACGUAAGGUCACAUGAGGAUCACCCAUGUAGAAGGCGACCAGU | – | – | 40.1 | 207 |
| ACUUAUAGAGGAUAUACAGAAUAUUACAUGAGGAUCACCCAUGUUCUUCAAUGUAUAUUUGUAGAAGGCUAAGGAA | – | – | 50.6 | 249 |
| ACUUUACGAGGAUAUACUGUCGGGCCUCGGGCAUACAUACGACAUGAGGAUCACCCAUGUAGAAGGCGUUUACU | – | – | 33.6 | 61.1 |
| AGAAAACAUGAGGAUCACCCAUGUGAGGAUAUCGAUGUCCAAGGAAGGGUGCGGGACUCGAGAAGGCACUUGGA | – | – | 72.4 | 58.8 |
| AGAAAACAUGAGGAUCACCCAUGUGAGGAUAUCGAUGUCCAAGGCCGGGUGCGGGACUCGAGAAGGCACUUGGG | – | – | 75.5 | 38.7 |
| AGAAACUACGAGAAGGACAUAUGAUUAAGACUAAACAUGAGGAUCACCCAUGUAGGAUAUCGUAGUUUCAGGAUCGUGAGAUCA | – | – | 7.27 | 20.1 |
| AGAAACUAGGAGAAGGACAUAUGAUUAAGACGAAACAUGAGGAUCACCCAUGUAGGAUAUCCUAGUUUCAGGAUCGUGAGAUCA | – | – | 7.58 | 15.3 |
| AGAAAGUGAGGAUAUACAUGAGGAUCACCCAUGUAGAACGAGAGUUAUAAAAAUGGAAGUAGAAGGCGCAAAAG | – | – | 37.1 | 37.2 |
| AGACAGUCAGGAUAUACAUGAGGAUCACCCAUGUUGAGAUGUGAAAGGGCAGGAAUAGGUAGAAGGGACGAGAG | – | – | 34.6 | 33.7 |
| AGACAUGUCCGAGGAUAUCUGGAAACAUUUCCAAGAGAAGGCGGACAUGAGGAUCACCCAUGUCUCUCCUCAUCAAAUCCAAGU | – | – | 10.7 | 90.9 |
| AGACCAGUUCUAGGAUAUGUGUGACGUGAGUAAACAGAAGGAGAACAUGAGGAUCACCCAUGUGGGCCAAUCAUCCUCACGUGG | – | – | 44.9 | 371 |
| AGACGCAUGCAGAAGGACGACAUGAGGAUCACCCAUGUGGUCGGUAGGGUCGUAGGAUAUGCAAGGCGUUGCGAGCCAACUGUG | – | – | 118 | 26.9 |
| AGACGGAGCUGAGGAUAUUACAUGAGGAUCACCCAUGUAAGUCUCCAGGAAACUGGAGACAAAUGUAAGAAGGCAGCUCCGUCA | – | – | 19.3 | 29.5 |
| AGACUGCGUAGAAUUAGCAGCUGACAGGAUAUGACAUGAGGAUCACCCAUGUGAACUACAAAGGAUCAGAAGGGUCACGACACA | – | – | 18.6 | 30.3 |
| AGAGAAUACUCAGGAUAUCUUAAUAGAAAGAAUAGAGAAGGGAGACAUGAGGAUCACCCAUGUGAAGUCUUGAGACUACAUGGU | – | – | 291 | 442 |
| AGAGAGUGACAGAAGGGCAAGCUCGAUUGCGGAGAACGCGAUCGAGCUUGCAGGAUAUGUUGAACAUGAGGAUCACCCAUGUCA | 7.98 | 6.94 | – | – |
| AGAGCGAUAGGAUAUACAUGAGGAUCACCCAUGUUAAAAGUGGAAUCCUUGGACGCAUGUAGAAGGAUUGCGCC | – | – | 49.7 | 94.2 |
| AGAUAACACCAGAAGGACAUGAGGAUCACCCAUGUAGGAUAUGGGCAUCACUCGAGAAAGAAACAACCAAAAGGACACGCGGUC | 51 | 8.36 | – | – |
| AGAUGACAAAGUCAUCUCGCUCUGACAUGAGGAUCACCCAUGUAGGAUAUAUUACUCAAAGAGUAAUAGAAGGACAUGUGUCUG | – | – | 36.3 | 115 |
| AGAUGGUAUAUAGGAUAUCAUGUGCAAACAUGAGGAUCACCCAUGUAGAAACGUCAGUUUAAUAAUGAGAAGGAUAUACCAUCU | 31.9 | 11.5 | – | – |
